From ChEMBL document CHEMBL1148578, “Synthesis and biological evaluation of 6-(alkyn-1-yl)furo[2,3-d]pyrimidin-2(3H)-one base and nucleoside derivatives” (J Med Chem, 2006)

Key:
Human alphaherpesvirus 3 [1] = assay: Antiviral activity against Varicella-Zoster virus YS strain; assay type: functional, organism-based; conditions: Human alphaherpesvirus 3, YS
Human alphaherpesvirus 3 [2] = assay: Antiviral activity against Varicella-Zoster virus 07/1 strain; assay type: functional, organism-based; conditions: Human alphaherpesvirus 3, 07/1
Method in brief: (§1)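 HEL cell monolayers were infected with VZV (TK⁻ strains YS/R and 07/1) for 2 h. Residual virus was then removed and medium with graded compound concentrations was added, in duplicate. After 5 days at 37 °C, cells were ethanol-fixed and Giemsa-stained, and plaques were counted microscopically.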

HEL = assay: Cytotoxic activity against cultured human embryonic lung (HEL) cells; assay type: functional
Method in brief: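 HEL cells were seeded at 5 × 10³/well and grown for 24 h, then exposed to graded compound concentrations for 3 days at 37 °C. MCC was the lowest concentration giving microscopically visible alteration of cell morphology.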

Human betaherpesvirus 5 [3] = assay: Antiviral activity against human cytomegalovirus Davis strain; assay type: functional, organism-based; conditions: Human betaherpesvirus 5, Davis
Method in brief: (§2)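 Virus was removed and medium with graded compound concentrations was added, in duplicate. After 7 days at 37 °C, cells were ethanol-fixed and Giemsa-stained, and cytopathogenicity was scored microscopically.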

Human betaherpesvirus 5 [4] = assay: Antiviral activity against human cytomegalovirus AD169 strain; assay type: functional, organism-based; conditions: Human betaherpesvirus 5, AD169; method in brief: as §2
Human alphaherpesvirus 3 [5] = assay: Antiviral activity against Varicella-Zoster virus YS/R strain; assay type: functional, organism-based; conditions: Human alphaherpesvirus 3, YS/R; method in brief: as §1

SMILES | EC50 (Human alphaherpesvirus 3 [1]) [µM] | EC50 (Human alphaherpesvirus 3 [2]) [µM] | CC50 (HEL) [µM] | MCC (HEL) [µM] | EC50 (Human betaherpesvirus 5 [3]) [µM] | EC50 (Human betaherpesvirus 5 [4]) [µM] | EC50 (Human alphaherpesvirus 3 [5]) [µM]
CCCCCCCCC#Cc1cc2cn([C@@H]3O[C@H](CO)[C@@H](O)[C@H]3O)c(=O)nc2o1 | > 12 | ≥ 12 | 62 | 49 | ≥ 9.3 | 7.3 | 6.2
CCCCCCCCC#Cc1cc2cn(C)c(=O)nc2o1 | > 175 | > 70 | > 175 | > 175 | > 175 | > 175 | > 175
CCCCCCC#Cc1cc2cn([C@@H]3O[C@H](CO)[C@@H](O)[C@H]3O)c(=O)nc2o1 | ≥ 39 | 39 | > 133 | ≥ 133 | > 53 | > 133 | 19
CCCCCCC#Cc1cc2cn([C@@H]3O[C@H](CO)[C@@H](O)[C@@H]3O)c(=O)nc2o1 | ≥ 43 | 34 | > 53 | 133 | > 53 | > 53 | 21
CCCCCCCCCCC#Cc1cc2cn([C@@H]3O[C@H](CO)[C@@H](O)[C@H]3O)c(=O)nc2o1 | > 4.6 | 4.6 | 44 | 12 | > 4.6 | > 4.6 | 3.5
CCCCC#Cc1cc2cn(C)c(=O)nc2o1 | 217 | > 87 | > 217 | ≥ 217 | 139 | > 217 | > 87
CCCCCCCCC#Cc1cc2cn([C@H]3C[C@H](O)[C@@H](CO)O3)c(=O)nc2o1 | 2.7 | > 13 | 77 | 52 | 7.6 | 7.4 | 6.5
CCCCC#Cc1cc2cn([C@H]3C[C@H](O)[C@@H](CO)O3)c(=O)nc2o1 | 87 | ≥ 135 | > 150 | > 150 | > 150 | > 150 | 90
CCCCCCCCC#Cc1cc2cn([C@@H]3O[C@H](CO)[C@@H](O)[C@@H]3O)c(=O)nc2o1 | ≥ 11 | 11 | > 124 | 49 | 12 | > 12 | 3.7
CCCCCCCCCCC#Cc1cc2cn([C@@H]3O[C@H](CO)[C@@H](O)[C@@H]3O)c(=O)nc2o1 | ≥ 16 | > 12 | 116 | 46 | > 12 | > 12 | 5.7
CCCCCCCCCCC#Cc1cc2cn([C@H]3C[C@H](O)[C@@H](CO)O3)c(=O)nc2o1 | ≥ 5.7 | ≥ 6 | 36 | 30 | > 4.8 | > 4.8 | 2.5
CCCCCCCCCCC#Cc1cc2cn(C)c(=O)nc2o1 | > 150 | > 150 | > 150 | > 150 | > 150 | > 150 | > 150
CCCCCCC#Cc1cc2cn([C@H]3C[C@H](O)[C@@H](CO)O3)c(=O)nc2o1 | 1.5 | 25 | 138 | ≥ 97 | 19 | 21 | 22
CCCCCCC#Cc1cc2cn(C)c(=O)nc2o1 | ≥ 89 | > 77 | > 194 | 194 | 37 | 31 | 23
CCCCC#Cc1cc2cn([C@@H]3O[C@H](CO)[C@@H](O)[C@@H]3O)c(=O)nc2o1 | > 144 | > 144 | > 144 | > 144 | > 144 | > 144 | 63
CCCCC#Cc1cc2cn([C@@H]3O[C@H](CO)[C@@H](O)[C@H]3O)c(=O)nc2o1 | ≥ 113 | 144 | > 144 | > 144 | > 144 | > 144 | 52
Nc1nc2c(ncn2COCCO)c(=O)[nH]1 [ACYCLOVIR] |  |  | > 889 | > 222 |  |  | 
O=c1[nH]c(=O)n([C@H]2C[C@H](O)[C@@H](CO)O2)cc1/C=C/Br [BRIVUDINE] | 0.01 | ≥ 99 | > 150 | > 150 |  |  | ≥ 126
Nc1nc2c(ncn2COC(CO)CO)c(=O)[nH]1 [GANCICLOVIR] |  |  | > 197 | > 197 | 8.7 |  | 
